From ChEMBL document CHEMBL1781898, “Orally active achiral N-hydroxyformamide inhibitors of ADAM-TS4 (aggrecanase-1) and ADAM-TS5 (aggrecanase-2) for the treatment of osteoarthritis” (Bioorg Med Chem Lett, 2011)
Converted amounts (≈) assume the structure as drawn. The source made the active and inactive calls. No cut-off for these calls is given here.

Columns and labels:
[1] = Oral bioavailability in dog; assay type: ADME, organism-based, Canis lupus familiaris; settings: in vivo
[2] = Half life in mouse; assay type: ADME, organism-based; settings: in vivo
[3] = Free drug level in human; assay type: ADME, organism-based; settings: in vivo
[4] = Volume of distribution at steady state in rat at 2 mg/kg, iv and 3 to 10 mg/kg, po; assay type: ADME, organism-based; settings: in vivo, read-out: Vdss
[5] = Intrinsic clearance in human liver microsomes; assay type: ADME, Microsome
Outline: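 Human liver microsome metabolism; intrinsic clearance expressed as μL/min/mg, reported as mean of eight separate experiments.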

[6] = Half life in rat at 2 mg/kg, iv and 3 to 10 mg/kg, po; assay type: ADME, organism-based; settings: in vivo
[7] = Volume of distribution at steady state in mouse; assay type: ADME, organism-based; settings: in vivo, read-out: Vdss
Cavia porcellus = assay: Inhibition of ADAMTS4 in sc dosed Dunkin hartley guinea pig spontaneous osteoarthritis model assessed as reduction in NITEGE release in medial cartilage at concentration equivalent to 4 to 7 fold human ADAMTS4 FRET IC50 administered for 7 days; assay type: functional, organism-based
Outline: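 Compound given for 7 days via subcutaneous mini-pump; articular cartilage then dissected from medial tibial plateau of hind knee joints and NITEGE neo-epitope levels measured in cartilage extracts versus vehicle-treated animals; significance P < 0.05.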

Cytochrome P450 2D6 = Cytochrome P450 2D6 (Homo sapiens, UniProt P10635); assay: Inhibition of CYP2D6; assay type: ADME
Outline: (§1)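 Inhibition of cytochrome P450 isoforms 1A2, 2C9, 2C19, 2D6 and 3A4, reported as pIC50.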

[8] = Clearance in dog at 1 mg/kg, iv and 1 mg/kg, po; assay type: ADME, organism-based, Canis lupus familiaris; settings: in vivo
Homo sapiens [9] = species on record: Homo sapiens; assay: Inhibition of aggrecanase activity in IL-1, OSM and plasminogen-stimulated human articular cartilage explant assessed as reduction in CTXII peptide release at 10 uM after 14 days
[10] = Oral bioavailability in rat; assay type: ADME, organism-based; settings: in vivo
[11] = Intrinsic clearance in human hepatocytes measured per million cells; assay type: ADME, cell-based, Liver, Hepatocyte
Outline: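 Human hepatocyte metabolism; intrinsic clearance expressed as μL/min/10⁶ cells, reported as mean of six separate experiments.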

Cytochrome P450 3A4 = Cytochrome P450 3A4 (Homo sapiens, UniProt P08684); assay: Inhibition of CYP3A4; assay type: ADME; outline: as §1
Cytochrome P450 2C19 = Cytochrome P450 2C19 (Homo sapiens, UniProt P33261); assay: Inhibition of CYP2C19; assay type: ADME; outline: as §1
[12] = Volume of distribution at steady state in dog at 1 mg/kg, iv and 1 mg/kg, po; assay type: ADME, organism-based, Canis lupus familiaris; settings: in vivo, read-out: Vdss
[13] = Lipophilicity, log D of the compound; assay type: physicochemical; settings: octanol/water
[14] = Clearance in mouse; assay type: ADME, organism-based; settings: in vivo
[15] = target: T1, A disintegrin and metalloproteinase with thrombospondin motifs 5 (Homo sapiens, UniProt Q9UNA0); assay: Inhibition of ADAMTS-5 assessed as substrate cleavage after 16 hrs by fluorescence assay
T1 sequence (Q9UNA0 whole entry): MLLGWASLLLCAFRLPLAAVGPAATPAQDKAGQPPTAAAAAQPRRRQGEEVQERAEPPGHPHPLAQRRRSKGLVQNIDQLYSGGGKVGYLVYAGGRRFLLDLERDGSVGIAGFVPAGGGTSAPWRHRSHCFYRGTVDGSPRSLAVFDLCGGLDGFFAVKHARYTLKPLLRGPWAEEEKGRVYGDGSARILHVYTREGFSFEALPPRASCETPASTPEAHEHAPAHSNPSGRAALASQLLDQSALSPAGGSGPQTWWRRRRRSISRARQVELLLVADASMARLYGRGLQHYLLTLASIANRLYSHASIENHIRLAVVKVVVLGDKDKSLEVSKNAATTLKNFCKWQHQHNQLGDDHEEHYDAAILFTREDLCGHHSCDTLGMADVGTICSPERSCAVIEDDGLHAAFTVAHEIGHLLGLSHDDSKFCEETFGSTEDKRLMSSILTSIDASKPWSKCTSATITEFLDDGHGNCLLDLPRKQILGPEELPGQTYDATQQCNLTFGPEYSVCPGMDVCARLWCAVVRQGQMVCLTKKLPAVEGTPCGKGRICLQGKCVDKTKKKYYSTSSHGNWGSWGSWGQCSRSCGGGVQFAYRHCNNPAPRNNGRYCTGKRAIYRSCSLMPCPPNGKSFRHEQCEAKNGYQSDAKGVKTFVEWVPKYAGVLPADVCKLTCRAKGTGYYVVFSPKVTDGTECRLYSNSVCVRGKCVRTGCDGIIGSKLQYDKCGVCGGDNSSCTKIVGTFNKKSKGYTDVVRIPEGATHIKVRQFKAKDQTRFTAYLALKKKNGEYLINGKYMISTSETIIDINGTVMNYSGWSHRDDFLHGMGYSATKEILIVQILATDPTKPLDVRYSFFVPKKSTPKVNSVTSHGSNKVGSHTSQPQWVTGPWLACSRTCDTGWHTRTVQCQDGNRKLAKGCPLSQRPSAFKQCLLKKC
Outline: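 Enzyme inhibition IC50s derived from at least six measurements, standard errors normally <5% within an assay; a standard compound run to keep assay-to-assay variability within twofold.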

Cytochrome P450 1A2 = target: T2, Cytochrome P450 1A2 (Homo sapiens, UniProt P05177); assay: Inhibition of CYP1A2; assay type: ADME; outline: as §1
T2 sequence (P05177 whole entry): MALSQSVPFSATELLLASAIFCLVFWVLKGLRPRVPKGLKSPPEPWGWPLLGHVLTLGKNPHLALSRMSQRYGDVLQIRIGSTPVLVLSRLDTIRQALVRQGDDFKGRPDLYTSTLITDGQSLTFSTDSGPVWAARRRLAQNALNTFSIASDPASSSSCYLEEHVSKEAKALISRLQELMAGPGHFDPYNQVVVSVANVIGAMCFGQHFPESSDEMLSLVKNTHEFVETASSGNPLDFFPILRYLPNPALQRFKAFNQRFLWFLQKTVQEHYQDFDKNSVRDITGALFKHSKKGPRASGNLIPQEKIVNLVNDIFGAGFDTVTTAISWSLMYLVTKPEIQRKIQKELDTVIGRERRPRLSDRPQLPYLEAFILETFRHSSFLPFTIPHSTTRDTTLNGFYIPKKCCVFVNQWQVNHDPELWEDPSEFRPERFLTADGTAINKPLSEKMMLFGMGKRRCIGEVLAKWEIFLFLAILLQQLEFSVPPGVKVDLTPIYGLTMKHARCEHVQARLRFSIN

[16] = Apparent permeability across apical to basolateral side in human Caco2 cells at 10 uM; assay type: ADME, cell-based; settings: Caco-2
[17] = target: Voltage-gated inwardly rectifying potassium channel KCNH2 (Homo sapiens, UniProt Q12809)
Cytochrome P450 2C9 = Cytochrome P450 2C9 (Homo sapiens, UniProt P11712); assay: Inhibition of CYP2C9; assay type: ADME; outline: as §1
[18] = Free drug level in dog; assay type: ADME, organism-based, Canis lupus familiaris; settings: in vivo
[19] = Free drug level in rat; assay type: ADME, organism-based; settings: in vivo
[20] = Thermodynamic solubility of the compound in phosphate buffer at pH 7.4 after 24 hrs; assay type: physicochemical; settings: read-out: Therm_solubility
[21] = Apparent permeability across basolateral to apical side in human Caco2 cells at 10 uM; assay type: ADME, cell-based; settings: Caco-2
Homo sapiens [22] = species on record: Homo sapiens; assay: Inhibition of aggrecanase activity in IL-1, OSM and plasminogen-stimulated human articular cartilage explant assessed as reduction in CTXII peptide release at 10 uM after 21 days
Outline: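 Human cartilage stimulated with interleukin-1, oncostatin-M and plasminogen for 21 days, without or with 10 µM compound.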

Cytochrome P450 3A4, sequence (P08684 whole entry): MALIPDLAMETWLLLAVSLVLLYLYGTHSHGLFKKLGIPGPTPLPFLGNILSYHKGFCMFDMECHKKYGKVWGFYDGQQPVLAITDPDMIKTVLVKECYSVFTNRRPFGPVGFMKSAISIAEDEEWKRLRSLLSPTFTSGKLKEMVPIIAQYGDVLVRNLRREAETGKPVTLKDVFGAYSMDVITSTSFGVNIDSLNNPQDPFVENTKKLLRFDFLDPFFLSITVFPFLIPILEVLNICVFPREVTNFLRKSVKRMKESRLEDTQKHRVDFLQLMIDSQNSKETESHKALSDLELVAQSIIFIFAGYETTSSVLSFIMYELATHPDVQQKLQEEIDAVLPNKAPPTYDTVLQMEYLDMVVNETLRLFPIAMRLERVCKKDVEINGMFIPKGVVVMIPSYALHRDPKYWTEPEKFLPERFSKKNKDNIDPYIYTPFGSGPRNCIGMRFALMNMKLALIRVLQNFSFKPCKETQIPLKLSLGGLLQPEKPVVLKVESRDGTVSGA
Cytochrome P450 2D6, sequence (P10635 whole entry, canonical isoform): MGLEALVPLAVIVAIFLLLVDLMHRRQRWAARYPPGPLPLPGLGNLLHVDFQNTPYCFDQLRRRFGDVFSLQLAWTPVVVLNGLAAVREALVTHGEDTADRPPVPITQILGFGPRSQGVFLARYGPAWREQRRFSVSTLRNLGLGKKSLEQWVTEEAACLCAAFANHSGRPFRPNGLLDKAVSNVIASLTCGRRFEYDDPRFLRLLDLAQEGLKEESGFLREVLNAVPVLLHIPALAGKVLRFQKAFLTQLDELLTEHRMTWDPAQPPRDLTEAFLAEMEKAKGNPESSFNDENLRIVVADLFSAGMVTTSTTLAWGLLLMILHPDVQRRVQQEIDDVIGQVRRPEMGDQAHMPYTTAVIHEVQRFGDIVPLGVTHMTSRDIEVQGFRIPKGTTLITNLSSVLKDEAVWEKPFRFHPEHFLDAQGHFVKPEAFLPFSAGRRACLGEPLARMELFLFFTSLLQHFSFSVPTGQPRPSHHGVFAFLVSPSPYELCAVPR
Cytochrome P450 2C19, sequence (P33261 whole entry): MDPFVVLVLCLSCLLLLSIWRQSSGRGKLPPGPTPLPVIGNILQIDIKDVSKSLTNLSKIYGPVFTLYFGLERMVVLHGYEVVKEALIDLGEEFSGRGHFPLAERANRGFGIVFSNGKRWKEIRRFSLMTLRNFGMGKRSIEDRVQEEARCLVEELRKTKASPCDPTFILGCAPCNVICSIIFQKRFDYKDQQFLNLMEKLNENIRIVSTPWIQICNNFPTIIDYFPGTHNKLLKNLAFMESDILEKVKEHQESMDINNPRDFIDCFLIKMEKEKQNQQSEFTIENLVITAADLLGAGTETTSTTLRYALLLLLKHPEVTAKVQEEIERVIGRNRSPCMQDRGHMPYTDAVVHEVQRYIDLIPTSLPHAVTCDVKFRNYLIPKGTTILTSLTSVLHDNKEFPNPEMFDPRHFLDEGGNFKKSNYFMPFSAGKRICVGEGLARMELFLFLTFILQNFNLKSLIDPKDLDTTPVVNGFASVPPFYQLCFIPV
Cytochrome P450 2C9, sequence (P11712 whole entry): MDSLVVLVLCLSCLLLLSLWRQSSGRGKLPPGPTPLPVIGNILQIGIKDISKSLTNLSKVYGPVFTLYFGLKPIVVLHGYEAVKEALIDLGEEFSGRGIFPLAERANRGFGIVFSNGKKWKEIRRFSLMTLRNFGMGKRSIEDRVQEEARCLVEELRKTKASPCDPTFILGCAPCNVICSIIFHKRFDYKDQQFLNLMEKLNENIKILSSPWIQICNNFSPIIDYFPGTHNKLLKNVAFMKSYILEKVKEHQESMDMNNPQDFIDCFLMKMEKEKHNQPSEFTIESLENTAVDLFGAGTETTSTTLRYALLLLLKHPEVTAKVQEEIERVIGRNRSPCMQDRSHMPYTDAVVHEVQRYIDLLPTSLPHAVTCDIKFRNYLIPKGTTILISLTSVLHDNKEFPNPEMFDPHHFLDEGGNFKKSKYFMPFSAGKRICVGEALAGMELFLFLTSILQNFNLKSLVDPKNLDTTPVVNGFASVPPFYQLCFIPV
Voltage-gated inwardly rectifying potassium channel KCNH2, sequence (Q12809 whole entry): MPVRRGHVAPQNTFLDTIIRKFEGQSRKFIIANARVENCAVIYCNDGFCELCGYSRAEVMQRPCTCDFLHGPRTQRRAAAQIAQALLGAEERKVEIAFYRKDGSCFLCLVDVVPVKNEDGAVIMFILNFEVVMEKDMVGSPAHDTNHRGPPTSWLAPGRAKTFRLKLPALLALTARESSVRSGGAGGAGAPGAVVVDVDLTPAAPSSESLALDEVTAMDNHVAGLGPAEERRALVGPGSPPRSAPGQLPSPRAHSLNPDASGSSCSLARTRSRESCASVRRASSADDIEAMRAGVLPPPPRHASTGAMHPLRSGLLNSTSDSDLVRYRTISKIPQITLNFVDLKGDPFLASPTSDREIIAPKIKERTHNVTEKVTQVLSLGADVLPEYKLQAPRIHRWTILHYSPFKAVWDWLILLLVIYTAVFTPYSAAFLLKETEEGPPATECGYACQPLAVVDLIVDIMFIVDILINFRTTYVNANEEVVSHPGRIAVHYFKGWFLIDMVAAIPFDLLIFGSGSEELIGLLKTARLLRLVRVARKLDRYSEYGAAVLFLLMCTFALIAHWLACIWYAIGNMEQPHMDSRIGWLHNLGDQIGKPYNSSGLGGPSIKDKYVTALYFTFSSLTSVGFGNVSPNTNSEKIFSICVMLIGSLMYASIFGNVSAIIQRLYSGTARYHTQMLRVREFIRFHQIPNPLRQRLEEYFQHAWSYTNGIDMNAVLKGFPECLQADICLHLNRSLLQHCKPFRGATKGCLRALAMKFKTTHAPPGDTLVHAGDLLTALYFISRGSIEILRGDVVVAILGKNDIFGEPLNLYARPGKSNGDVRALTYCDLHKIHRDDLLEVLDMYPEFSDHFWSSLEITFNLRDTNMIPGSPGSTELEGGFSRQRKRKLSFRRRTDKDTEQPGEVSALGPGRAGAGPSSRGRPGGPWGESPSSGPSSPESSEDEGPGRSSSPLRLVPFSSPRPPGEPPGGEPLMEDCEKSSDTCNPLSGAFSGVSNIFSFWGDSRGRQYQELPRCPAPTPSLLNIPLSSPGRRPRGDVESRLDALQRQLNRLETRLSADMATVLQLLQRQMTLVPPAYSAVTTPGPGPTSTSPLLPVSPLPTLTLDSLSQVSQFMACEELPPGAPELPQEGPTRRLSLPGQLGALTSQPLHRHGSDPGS

Compound `Cc1noc(C)c1CCC1CCN(S(=O)(=O)C[C@](C)(C[C@H](C)c2ncc(F)cn2)N(O)C=O)CC1` has a bioavailability [1] of 20%, a half-life [2] of 5.4 h and a fraction unbound [3] of 0.11. For the same compound, the Vd [4] was 7.4 L/kg, the microsomal CLint [5] was 29.4 µL/min/mg and the half-life [6] was 11 h. For the same compound, the Vd [7] was 7.2 L/kg, the inhibition (Cavia porcellus) was “Active” and the “inhibition (INH)” value (Cytochrome P450 2D6) was “Not Active”. The clearance [8] was 20.7 mL/min/kg, the inhibition (Homo sapiens [9]) was “Active” and the bioavailability [10] was 1%. For the same compound, the hepatocyte CLint [11] was < 2 µL/min/1e6 cells, the “inhibition (INH)” value (Cytochrome P450 3A4) was “Not Active” and the “inhibition (INH)” value (Cytochrome P450 2C19) was “Not Active”. The Vd [12] was 9.2 L/kg, the logD [13] was 1.6 and the clearance [14] was 16.8 mL/min/kg. For the same compound, the IC50 [15] was 0.023 µM, the “inhibition (INH)” value (Cytochrome P450 1A2) was “Not Active” and the Papp A→B at 10 µM [16] was 5.3 ×10⁻⁶ cm/s. The IC50 [17] was 65 µM, the “inhibition (INH)” value (Cytochrome P450 2C9) was “Not Active” and the fraction unbound [18] was 0.25. The fraction unbound [19] was 0.22, the solubility thermodynamic at 24 h [20] was 150 µM (≈ 76.7 µg/mL) and the Papp B→A at 10 µM [21] was 10.9 ×10⁻⁶ cm/s. The inhibition (Homo sapiens [22]) was “Active”.
